Assay results of several laboratories.
Each line is one published result; the experiments were not run side by side.
Organism: Mycobacterium tuberculosis
Observed: microbial growth

SMILES	technique	strain	time	MIC
CCc1nc2[nH]c(=O)n(O)c(=O)c2s1				46.4 µM
CCc1cc(=O)c2c(OCC(O)CNC(C)(C)C)c3ccoc3c(OC)c2o1 (centres unmarked)	resazurin		21 days	32 µg/mL
FC(F)(F)c1ccc(CCNc2cc(-c3ccccn3)nc3nnc(C4CC4)n23)cc1		H37RV	5 days	17 to 50 µM
CCOC(=O)c1c(-c2ccc(OC)cc2)oc2ccc(O)c(CN3CCN(Cc4cn(C[C@H]5O[C@H](O[C@H]6O[C@H](CO)[C@@H](O)[C@H](O)[C@H]6O)[C@H](O)[C@@H](O)[C@@H]5O)nn4)CC3)c12		CDC1551		5.3 µM
CC[C@@H](CO)NCCN[C@@H](CC)CO	resazurin	H37RV	5 days	1 µg/mL
[H]/N=C(/N)N[C@H]1[C@H](O)[C@@H](O)[C@H](O[C@@H]2O[C@@H](C)[C@](O)(C=O)[C@H]2O[C@@H]2O[C@@H](CO)[C@H](O)[C@@H](O)[C@@H]2NC)[C@@H](N/C(N)=N\[H])[C@@H]1O	resazurin	H37RV	21 days	0.25 µg/mL
CCc1ccc(CCNc2cc(-c3ccccn3)nc3nncn23)cc1		H37RV		0.12 µM
CO[C@H]1/C=C/O[C@@]2(C)Oc3c(C)c(O)c4c(O)c(c(/C=N/N5CCN(C)CC5)c(O)c4c3C2=O)NC(=O)/C(C)=C\C=C\[C@H](C)[C@H](O)[C@@H](C)[C@@H](O)[C@@H](C)[C@H](OC(C)=O)[C@@H]1C		H37RA		0.01 µM
Clc1ccc(CCNc2cc(-c3ccccn3)nc3nnc(C4CC4)n23)cc1		H37RV	5 days	17 to 50 µM
COc1nc2ccc(Br)cc2cc1[C@@H](c1ccccc1)[C@@](O)(CCN(C)C)c1cccc2ccccc12		H37RV		0.31 µM
CCOC(=O)c1c(-c2ccc(OC)cc2)oc2ccc(OCc3cn(C[C@H]4O[C@H](O[C@H]5O[C@H](CO)[C@@H](O)[C@H](O)[C@H]5O)[C@H](O)[C@@H](O)[C@@H]4O)nn3)c(CN3CCCCC3)c12		CDC1551		77.3 µM
CCCCCc1ccc(Nc2cc(-c3ccccn3)nc3nncn23)cc1		H37RV		> 100 µM
CCc1cc(=O)c2c(OCC(O)CNC(C)C)c3ccoc3c(OC)c2o1 (centres unmarked)	resazurin	H37RV	21 days	64 µg/mL
COc1c(N2C[C@@H]3CCCN[C@@H]3C2)c(F)cc2c(=O)c(C(=O)O)cn(C3CC3)c12		H37RV		0.125 µg/mL
CC[C@@H](CO)NCCN[C@@H](CC)CO	resazurin	H37RV		2.45 µM
Brc1ccc(CCNc2cc(-c3ccccn3)nc3nncn23)cc1		H37RV		1.1 µM
CO[C@H]1/C=C/O[C@@]2(C)Oc3c(C)c(O)c4c(O)c(c(/C=N/N5CCN(C)CC5)c(O)c4c3C2=O)NC(=O)/C(C)=C\C=C\[C@H](C)[C@H](O)[C@@H](C)[C@@H](O)[C@@H](C)[C@H](OC(C)=O)[C@@H]1C		H37RV		0.06 µg/mL
CCc1cc(=O)c2c(OCC(O)CN3CCOCC3)c3ccoc3c(OC)c2o1 (centres unmarked)	resazurin		21 days	64 µg/mL
COC(=O)C=C1SC(=NN=Cc2ccc(OC(=O)CN3C(=O)CSC3=O)cc2)NC1=O	resazurin	H37RV		34.6 µM

SMILES	technique	strain	time	MIC
[H]/N=C(/N)N[C@H]1[C@H](O)[C@@H](O)[C@H](O[C@@H]2O[C@@H](C)[C@](O)(C=O)[C@H]2O[C@@H]2O[C@@H](CO)[C@H](O)[C@@H](O)[C@@H]2NC)[C@@H](N/C(N)=N\[H])[C@@H]1O	resazurin	H37RV	5 days	1 µg/mL
CC[C@@H](CO)NCCN[C@@H](CC)CO	resazurin	H37RV	7 days	1.56 µg/mL
Cc1nc2[nH]c(=O)n(O)c(=O)c2s1				20.4 µM
[H]/N=C(/N)N[C@H]1[C@H](O)[C@@H](O)[C@H](O[C@@H]2O[C@@H](C)[C@](O)(C=O)[C@H]2O[C@@H]2O[C@@H](CO)[C@H](O)[C@@H](O)[C@@H]2NC)[C@@H](N/C(N)=N\[H])[C@@H]1O	resazurin	H37RV		0.43 µM
FC(F)Oc1ccc(CCNc2cc(-c3ccccn3)nc3nncn23)cc1		H37RV		1.1 µM
CCc1cc(=O)c2c(O)c3ccoc3c(OC)c2o1	resazurin	H37RV	21 days	512 µg/mL
O=c1[nH]c2nc(-c3ccncc3)sc2c(=O)n1O				> 100 µM
COc1ccc(-c2oc3ccc(O)c(CN4CCCCC4)c3c2C(=O)NCc2cn(C[C@H]3O[C@H](O[C@H]4O[C@H](CO)[C@@H](O)[C@H](O)[C@H]4O)[C@H](O)[C@@H](O)[C@@H]3O)nn2)cc1		CDC1551		0.7 µM
O=[N+]([O-])c1cn2c(n1)OC[C@@H](OCc1ccc(OC(F)(F)F)cc1)C2		H37RV		0.31 µM
CO[C@H]1/C=C/O[C@@]2(C)Oc3c(C)c(O)c4c(O)c(c(/C=N/N5CCN(C)CC5)c(O)c4c3C2=O)NC(=O)/C(C)=C\C=C\[C@H](C)[C@H](O)[C@@H](C)[C@@H](O)[C@@H](C)[C@H](OC(C)=O)[C@@H]1C	resazurin	H37RV		0.152 µM
CO[C@H]1/C=C/O[C@@]2(C)Oc3c(C)c(O)c4c(O)c(c(/C=N/N5CCN(C)CC5)c(O)c4c3C2=O)NC(=O)/C(C)=C\C=C\[C@H](C)[C@H](O)[C@@H](C)[C@@H](O)[C@@H](C)[C@H](OC(C)=O)[C@@H]1C	resazurin		21 days	64 µg/mL
CC(C)c1nc2[nH]c(=O)n(O)c(=O)c2s1				65.4 µM
C#CC[N+]1(CC)CCc2c(sc(NC(=O)c3c(F)c(F)c(F)c(F)c3F)c2C(=O)OCC)C1 (centres unmarked)		CDC1551		5.8 µM
CCc1cc(=O)c2c(OCC3CO3)c3ccoc3c(OC)c2o1 (centres unmarked)	resazurin		21 days	64 µg/mL
c1ccc(CCOc2cc(-c3ccccn3)nc3ncnn23)cc1		H37RV		> 100 µM
NNC(=O)c1ccncc1	resazurin	H37RV	7 days	0.05 µg/mL
Cc1ccc(CCNc2cc(C3CCCO3)nc3nncn23)cc1 (centres unmarked)		H37RV		47 µM
CCc1cc(=O)c2c(OCC(O)CN(CC)CC)c3ccoc3c(OC)c2o1 (centres unmarked)	resazurin		21 days	64 µg/mL
NNC(=O)c1ccncc1	resazurin	H37RV		0.228 µM
